Measured values as given in PubChem BioAssay.
Calls of active or inactive are those of the source.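 How the source made its calls, unless noted: active means viability loss from added drug above about 55%, and viability with drug at most 40%, in both replicates (limit read from the data, passing the limit was not always enough); inconclusive means both conditions met in only one replicate; inactive means neither replicate meets both conditions.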

How the values were obtained:
[1] = Her2 expression decrease, cell viability multiplex – SKBR3 breast tumor cells, AlphaScreen, ATP viability, primary screen (AID 461;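 active means Her2 level under about 52% in both replicate screens, with viability over 70% of control, limit read from the data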;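 on Her2 level: lower value means less Her2 protein in the cells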;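 on viability: percent of carrier control wells set as 100% viability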); conditions: SKBR3 Her2 protein level, 18-24 h, measured here: SKBR3 viability, ATP luminescence, at 10 µM
[2] = molecular target: Receptor tyrosine-protein kinase erbB-2 (Homo sapiens) (UniProt P04626); assay: as above; conditions: 18-24 h, at 10 µM, stronger effect = lower value
Sequence of Receptor tyrosine-protein kinase erbB-2 (Homo sapiens) (P04626 whole entry, looked up): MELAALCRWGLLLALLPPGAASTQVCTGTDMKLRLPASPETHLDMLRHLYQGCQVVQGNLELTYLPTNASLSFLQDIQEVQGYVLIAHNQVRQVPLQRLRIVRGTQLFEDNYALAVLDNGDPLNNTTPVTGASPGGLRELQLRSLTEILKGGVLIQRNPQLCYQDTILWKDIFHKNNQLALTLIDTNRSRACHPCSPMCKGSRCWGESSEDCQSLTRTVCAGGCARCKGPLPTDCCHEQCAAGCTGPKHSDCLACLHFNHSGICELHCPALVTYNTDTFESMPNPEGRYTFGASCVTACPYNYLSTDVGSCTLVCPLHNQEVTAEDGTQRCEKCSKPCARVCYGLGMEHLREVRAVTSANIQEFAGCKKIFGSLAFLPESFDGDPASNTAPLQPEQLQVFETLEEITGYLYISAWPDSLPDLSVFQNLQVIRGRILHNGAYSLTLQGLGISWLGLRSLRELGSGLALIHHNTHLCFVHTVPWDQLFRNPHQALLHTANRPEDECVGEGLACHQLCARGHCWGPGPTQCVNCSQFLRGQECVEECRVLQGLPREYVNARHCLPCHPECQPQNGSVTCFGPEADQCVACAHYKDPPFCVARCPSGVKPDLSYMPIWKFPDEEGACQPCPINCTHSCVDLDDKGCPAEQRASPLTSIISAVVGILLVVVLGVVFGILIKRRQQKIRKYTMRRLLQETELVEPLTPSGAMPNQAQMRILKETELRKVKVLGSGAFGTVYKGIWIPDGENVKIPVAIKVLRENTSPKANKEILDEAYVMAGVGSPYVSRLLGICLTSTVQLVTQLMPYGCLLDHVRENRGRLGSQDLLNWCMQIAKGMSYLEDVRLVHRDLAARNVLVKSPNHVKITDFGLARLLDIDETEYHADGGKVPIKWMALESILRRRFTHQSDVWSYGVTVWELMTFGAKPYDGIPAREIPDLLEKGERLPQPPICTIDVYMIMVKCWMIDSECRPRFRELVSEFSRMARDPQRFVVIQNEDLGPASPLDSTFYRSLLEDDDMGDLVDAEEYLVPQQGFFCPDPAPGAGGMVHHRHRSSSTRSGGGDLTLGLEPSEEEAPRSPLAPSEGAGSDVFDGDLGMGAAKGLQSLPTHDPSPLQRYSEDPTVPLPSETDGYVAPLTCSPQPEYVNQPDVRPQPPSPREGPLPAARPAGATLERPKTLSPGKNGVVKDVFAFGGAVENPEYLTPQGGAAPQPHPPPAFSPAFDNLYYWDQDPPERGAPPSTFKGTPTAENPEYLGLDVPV

[3] = reduced viability of SK-BR-3 breast cancer cells – cell-based, 24 h, human, pilot screen (AID 572;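 active means viability at or below 10% of carrier control in both of two separate runs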;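 further: compound exposure lasted between 18 and 24 h rather than exactly 24 h; 100% = carrier-treated control wells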); conditions: SK-BR-3 viability, CellTiter-Glo luminescence, at 10 µM, stronger effect = lower value
[4] = HUVEC growth inhibition – cell-based, human, primary screen (AID 575;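 active means viability at or below 30% in both replicate assays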;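 further: 100% = median of untreated cell wells with 0.1% DMSO on each plate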); conditions: HUVEC proliferation, CellTiter-Glo luminescence, 72 h; at 10 µM; stronger effect = lower value
Summary of the method: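 Assay system: primary human umbilical vein endothelial cells / Buffer or medium: endothelial basal medium with 2% FBS plus growth supplements / Compound dosing: one dose, 10 µM final, 0.1% DMSO / Timing: 72 h treatment at 37 °C / Signal: CTG luminescence / Benchmarks: 32 DMSO-only cell-control wells (high), 32 MePR drug-control wells (low) per plate / Plate: collagen-coated 384-well format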

[5] = H69AR cell proliferation blockers – human, duplicate replicates, primary screen (AID 580;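 active means viability at or under a set limit in both replicates, limit being median viability minus 3 SD, cut at about 48% in these data, passing the limit was not always enough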;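 further: 100% = mean luminescence of untreated wells and 0% = no signal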); conditions: H69AR lung tumor cells viability, ATP luminescence, 72 h; at 10 µM; stronger effect = lower value
[6] = MRP1 drug-resistance reversers in H69AR cells – cell-based, doxorubicin co-treatment, pilot screen (AID 601); conditions: CellTiter-Glo, 72 h, at 10 µM; for differential viability (reversal): stronger effect = higher value
[7] = yeast transport mutant growth inhibition pilot in 384-well plates, post-Golgi transport modulator project (AID 636; in the data active means inhibition above about 31%); conditions: absorbance 615 nm, about 18 h, stronger effect = higher value
[8] = growth suppression of yeast trafficking mutant, preliminary HTS, modulators of trafficking downstream of Golgi apparatus project, 1536-format plate, OD 615 nm (AID 637; in the data active means inhibition above about 30%); conditions: yeast transport mutant growth, absorbance 615 nm, 18 h; stronger effect = higher value
[9] = H69AR cells + 2 uM doxorubicin, measured here: viability with 2 uM doxorubicin, stronger effect = lower value
[10] = H69AR cells, compound alone cytotoxicity

| SMILES | viability [1] [%] | Her2 level [2] | viability [3] | viability [4] | viability [5] | differential viability (reversal) ([6]; H69AR cells + 2 uM doxorubicin) | viability [6, 9] [%] | viability [6, 10] [%] | inhibition [7] | inhibition [8] |
| --- | --- | --- | --- | --- | --- | --- | --- | --- | --- | --- |
| CC1=C(C)C(=O)NC(Nc2nc(C)c3cc(C)cc(C)c3n2)N1 (stereo not given) | 120 | 79.5% (inactive) | 120% (inactive) | 10.6% (active) | 17.2% (active) | 6.29% (inactive) | 10.9 | 17.2 | -3.59% (inactive) | -3% (inactive) |
| CCCn1c(N)c(C(=O)CSc2nnc(Cc3ccccc3)o2)c(=O)n(C)c1=O | 104 | 90.5% (inactive) | 104% (inactive) | 75.2% (inactive) | 84.6% (inactive) | -13.6% (inactive) | 98.2 | 84.6 | 0.65% (inactive) | 3.93% (inactive) |
| Cc1ncoc1C(=O)Nc1cccc(Cl)c1C | 104 | 114% (inactive) | 104% (inactive) | 113% (inactive) | 101% (inactive) | 15.6% (inactive) | 85.1 | 101 | -3.78% (inactive) | 0.33% (inactive) |
| CCOC(=O)Nc1ccc2c(CN3C(=O)NC4(CCCC4)C3=O)cc(=O)oc2c1 | 89.5 | 92.5% (inactive) | 89.5% (inactive) | 89.2% (inactive) | 88.3% (inactive) | -1.09% (inactive) | 89.4 | 88.3 | -6.58% (inactive) | -0.16% (inactive) |
| C=CCn1c(-c2ccccc2)c[nH]c1=S | 91 | 92.5% (inactive) | 91% (inactive) | 114% (inactive) | 99.9% (inactive) | 22.4% (inactive) | 77.5 | 99.9 | -5.84% (inactive) | 0.16% (inactive) |
| C=CCOc1ccc(C2C(C(=O)c3ccco3)=C(O)C(=O)N2Cc2cccnc2)cc1 (stereo not given) | 108 | 89.5% (inactive) | 108% (inactive) | 119% (inactive) | 90.9% (inactive) | 2.87% (inactive) | 88 | 90.9 | -1.71% (inactive) | 8.69% (inactive) |
| Cc1nnc(SCCn2c(N3CC(C)CC(C)C3)nc3c2c(=O)n(C)c(=O)n3C)s1 (stereo not given) | 106 | 99.5% (inactive) | 106% (inactive) | 93.8% (inactive) | 95.9% (inactive) | -2.37% (inactive) | 98.2 | 95.9 | 0.26% (inactive) | 24.7% (inactive) |
| CN(CC(=O)N1CCN(c2ccc(F)cc2)CC1)S(=O)(=O)c1ccc(F)cc1 | 97 | 95.5% (inactive) | 97% (inactive) | 88.4% (inactive) | 86.6% (inactive) | -7.95% (inactive) | 94.5 | 86.6 | -6.18% (inactive) | 5.25% (inactive) |
| CCC(C)(C)n1nnnc1C(c1ccc(OC)c(OC)c1)N1CCN(c2ccc(F)cc2)CC1 (stereo not given) | 80 | 93.5% (inactive) | 80% (inactive) | 89.2% (inactive) | 85.8% (inactive) | 31.3% (inactive) | 54.5 | 85.8 | -1.95% (inactive) | 2% (inactive) |
| Cc1cc(C2C(C#N)=C(N)SC(N)=C2C#N)c(C)s1 | 107 | 100% (inactive) | 107% (inactive) | 82.4% (inactive) | 94.7% (inactive) | 7.28% (inactive) | 87.5 | 94.7 | -2.89% (inactive) | 7.21% (inactive) |
| Cc1cc2c(cc1C)-c1nnnn1C(C)(C)C2 | 110 | 97.5% (inactive) | 110% (inactive) | 101% (inactive) | 91.9% (inactive) | 4.78% (inactive) | 87.1 | 91.9 | -9.07% (inactive) | -5.24% (inactive) |
| Cn1c(Cc2csc(N)n2)nnc1SCC(=O)NCc1ccccc1 | 93 | 99.5% (inactive) | 93% (inactive) | 114% (inactive) | 100% (inactive) | -11.2% (inactive) | 111 | 100 | 0.39% (inactive) | -4.52% (inactive) |
| Cc1cc(NC(=O)COC(=O)C2COc3ccccc3O2)no1 (stereo not given) | 110 | 95.5% (inactive) | 110% (inactive) | 104% (inactive) | 96.7% (inactive) | 11% (inactive) | 85.7 | 96.7 | -4.61% (inactive) | -5% (inactive) |
| c1ccc(-n2ncc3c(N4CCCCC4)ncnc32)cc1 | 105 | 90.5% (inactive) | 105% (inactive) | 59.4% (inactive) | 70% (inactive) | 4.94% (inactive) | 65.1 | 70 | -3.6% (inactive) | -4.17% (inactive) |
| C=CCn1c(COc2ccccc2)nnc1SCC(=O)C(C)(C)C | 78 | 107% (inactive) | 78% (inactive) | 102% (inactive) | 97.8% (inactive) | 5.13% (inactive) | 92.6 | 97.8 | -1.95% (inactive) | -4.67% (inactive) |
| COc1ccc(CCNC(=O)C2CCN(Cc3nc(-c4cccc(Cl)c4)oc3C)CC2)cc1OC | 83.5 | 81.5% (inactive) | 83.5% (inactive) | 47.9% (inactive) | 73.4% (inactive) | -27.2% (inactive) | 101 | 73.4 | -5.13% (inactive) | -1.45% (inactive) |
| COc1ccc(CC(NC(C)=O)C(=O)N2CCN(C(=O)N(C(C)C)C(C)C)CC2)cc1 (stereo not given) | 90.5 | 110% (inactive) | 90.5% (inactive) | 94.5% (inactive) | 94.2% (inactive) | 5.88% (inactive) | 88.3 | 94.2 | -5.13% (inactive) | -12.8% (inactive) |
| CCOc1ccccc1NC(=O)CCN1CCN(S(=O)(=O)c2ccc(Br)cc2)CC1 | 119 | 87.5% (inactive) | 119% (inactive) | 100% (inactive) | 86.9% (inactive) | 11.2% (inactive) | 75.7 | 86.9 | -6.8% (inactive) | 1.13% (inactive) |
| COC(=O)CCSCc1cn2cc(Cl)ccc2n1 | 120 | 106% (inactive) | 120% (inactive) | 87.3% (inactive) | 99.5% (inactive) | 1.26% (inactive) | 98.2 | 99.5 | -8% (inactive) | -9.84% (inactive) |
| CN=C(Nc1cc(C)nn1-c1ccccc1)c1ccccc1 | 93 | 95.5% (inactive) | 93% (inactive) | 86.6% (inactive) | 93.6% (inactive) | -3.59% (inactive) | 97.2 | 93.6 | -2% (inactive) | -3.55% (inactive) |
| COc1ccc(OC)c(C2=Nn3c(nnc3C3CCCCC3)SC2)c1 | 94 | 104% (inactive) | 94% (inactive) | 75.4% (inactive) | 78.1% (inactive) | 0.07% (inactive) | 78 | 78.1 | 5.92% (inactive) | 3.06% (inactive) |
| CCCCC(=O)NCCNc1nc2c(c(=O)n(C)c(=O)n2C)n1Cc1ccccc1 | 116 | 83% (inactive) | 116% (inactive) | 99.3% (inactive) | 94.6% (inactive) | -4.03% (inactive) | 98.7 | 94.6 | -5.68% (inactive) | 2.06% (inactive) |
| CCN(C(=O)COC(=O)c1cc(C)n(-c2ccc(F)cc2)c1C)C1CCS(=O)(=O)C1 (stereo not given) | 85.5 | 93.5% (inactive) | 85.5% (inactive) | 103% (inactive) | 103% (inactive) | -0.795% (inactive) | 104 | 103 | -3.47% (inactive) | 1.61% (inactive) |
| CC1=CC2=C(OC1N(C)C)c1cccc3cccc(c13)C2=O (stereo not given) | 106 | 65% (inactive) | 106% (inactive) | 83% (inactive) | 78.5% (inactive) | -0.375% (inactive) | 78.9 | 78.5 | 2.21% (inactive) | 6.17% (inactive) |
| CC(C)c1nnc(NC(=O)c2cnccn2)s1 | 87.5 | 88.5% (inactive) | 87.5% (inactive) | 104% (inactive) | 92.2% (inactive) | -0.1% (inactive) | 92.3 | 92.2 | -3.65% (inactive) | -2.46% (inactive) |
| COc1ccc(NC(C)=O)cc1NC(=O)CN1CCN(c2ccccn2)CC1 | 96 | 116% (inactive) | 96% (inactive) | 96% (inactive) | 85.6% (inactive) | 5.82% (inactive) | 79.8 | 85.6 | -1.87% (inactive) | -7.9% (inactive) |
| CCOC(=O)Cn1c(S(=O)(=O)Cc2ccccc2)nc2ccccc21 | 86 | 89.5% (inactive) | 86% (inactive) | 103% (inactive) | 91.5% (inactive) | 4.28% (inactive) | 87.2 | 91.5 | -0.13% (inactive) | -3% (inactive) |
| O=C(OCC#CCSc1nc2ccccc2s1)c1ccco1 | 88 | 90.5% (inactive) | 88% (inactive) | 74.7% (inactive) | 81.8% (inactive) | 1.8% (inactive) | 80 | 81.8 | -2.34% (inactive) | -10.8% (inactive) |
| CCOc1ccc(N2CC(C(=O)Nc3cccc(C)c3C)CC2=O)cc1 (stereo not given) | 118 | 110% (inactive) | 118% (inactive) | 111% (inactive) | 108% (inactive) | 12.1% (inactive) | 95.9 | 108 | -3.47% (inactive) | -4.43% (inactive) |
